{"source": "paper PMC6624389", "about": "(British Journal of Clinical Pharmacology, 2019)", "key": {"T2DM patients [1]": {"tested_on": "T2DM patients", "conditions": "T2DM patients with mean FPG 8–9 mmol/L (144–162 mg/dL); cited from earlier work"}, "[2]": {"tested_on": "Japanese patients with T2DM", "test": "Simulation of steady-state ΔUGE24h by the final PK/PD model", "set-up": "species or system human", "conditions": "50 mg once daily", "how_it_was_run": "(§1)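 Steady state was simulated for 887 Japanese T2DM patients at 12.5, 25, 50 and 100 mg once daily. AUC24h came from individual post-hoc CL/F of the final PopPK model, and ΔUGE24h came from the final PK/PD model. The 50 mg regimen was also summarized by eGFR class (≥90, 60 to <90, 30 to <60 mL/min/1.73 m2). Results are given as median and 2.5th–97.5th percentiles.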"}, "[3]": {"conditions": "cited from earlier work"}, "[4]": {"tested_on": "T2DM patients with moderate renal impairment", "conditions": "cited from earlier work"}, "[5]": {"tested_on": "Japanese patients with T2DM", "conditions": "once daily 50 mg for 16 weeks; cited from earlier work"}, "[6]": {"test": "Simulation of steady-state AUC24h using post-hoc CL/F from the final PopPK model", "set-up": "species or system human", "how_it_was_run": "as §1"}, "[7]": {"tested_on": "Japanese healthy subjects and patients with T2DM", "test": "Phase I and clinical pharmacology studies", "type": "in vivo, human", "how_it_was_run": "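Oral dosing in three studies. Healthy subjects received single fasted doses of 1–300 mg, or 20–100 mg daily after a standardized meal. T2DM patients received 50 or 100 mg daily for 14 days. A single 50 mg dose was given to T2DM patients grouped by eGFR. Urine was collected for 24 h predose and in postdose intervals, and UGE24h was calculated. Pooled data from 137 subjects were plotted against FPG and AUC24h.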"}, "[8]": {"tested_on": "Japanese healthy subjects and patients with T2DM", "test": "PK/PD maximum effect", "type": "in vivo, human", "how_it_was_run": "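Emax model fitted in NONMEM (FOCE with interaction) to pooled healthy-subject and T2DM data from three studies. AUC24h came from noncompartmental analysis, and UGE24h was taken over matching intervals. Emax was modelled as dependent on FAC (FPG × GFR) up to a threshold of 18 000 and constant above it. There was no interindividual variability, and residual error was additive plus proportional. Covariates were added stepwise (P < .05) and removed backward (P < .001), and the model was bootstrapped.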"}, "[9]": {"conditions": "cited from earlier work", "remark": "listed apart in the source"}, "T2DM patients [10]": {"tested_on": "T2DM patients", "conditions": "once daily 12.5, 25, 50 and 100 mg, 12 weeks; cited from earlier work"}, "[11]": {"conditions": "cited from earlier work", "remark": "listed apart in the source"}, "[12]": {"tested_on": "Japanese healthy subjects and patients with T2DM", "conditions": "phase I and clinical pharmacology studies; cited from earlier work"}, "Population PK model": {"test": "Population PK model", "type": "in vivo, human", "how_it_was_run": "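The prior model was built from 534 plasma concentrations in 43 T2DM patients sampled serially after oral dosing. It was a 2-compartment model with first-order absorption (ADVAN4/TRANS4), log-normal interindividual variability and proportional residual error, fitted by FOCE with interaction. It served via $PRIOR to fit trough concentrations from four later studies. Covariates on CL/F were tested stepwise. Plasma drug was measured by LC–MS/MS (LLOQ 1 ng/mL).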"}}}
{"smiles": "OC[C@H]1O[C@@H](c2ccc(Cl)c(Cc3ccc(O[C@H]4CCOC4)cc3)c2)[C@H](O)[C@@H](O)[C@@H]1O", "note": "[empagliflozin]", "values": [{"measurement": "Emax", "setting": "T2DM patients [1]", "value": 120, "unit": "g/24 h"}]}
{"smiles": "OC[C@H]1O[C@@H](c2ccc(F)c(Cc3cc4ccccc4s3)c2)[C@H](O)[C@@H](O)[C@@H]1O", "note": "[ipragliflozin]", "values": [{"measurement": "change in ΔUGE24h, moderate renal impairment compared to normal renal function", "setting": "[2]", "value": 0.76, "unit": "fold"}, {"measurement": "oral bioavailability", "setting": "[3]", "value": "> 90", "unit": "%"}, {"measurement": "antidiabetic effect", "setting": "[4]", "value": "weaker antidiabetic effect"}, {"measurement": "decreasing FPG and HbA1c levels versus placebo", "setting": "[5]", "value": "superior to a placebo"}, {"measurement": "tolerability", "setting": "[5]", "value": "well tolerated"}, {"measurement": "higher exposure in moderate renal impairment patients with T2DM", "setting": "[6]; descriptive comparison of assessed AUC and simulation by final PopPK model", "value": "about 20%"}, {"measurement": "change in exposure caused by covariates other than GFR (BSA, TPRO, TBIL)", "setting": "[6]; final PopPK model", "value": "≤ 10", "unit": "%"}, {"measurement": "increase in AUC24h, moderate renal impairment compared to normal renal function", "setting": "[6]; simulation, 50 mg once daily, T2DM patients", "value": 1.17, "unit": "fold"}, {"measurement": "effects on UGE at low doses", "setting": "[7]; 1 and 3 mg single dose, healthy subjects, Study A", "value": "no significant effects"}, {"measurement": "UGE after single and multiple doses", "setting": "[7]; healthy subjects and T2DM patients, exploratory assessment", "value": "dose‐dependent increase"}, {"measurement": "glucose excretion effect versus dose", "setting": "[8]; above 50 mg daily dose, suggested by PK/PD model", "value": "almost reaches the maximum level"}, {"measurement": "Emax of ΔUGE24h: FAC > 18 000", "setting": "[8]; population mean, constant above FAC threshold", "value": 107, "unit": "g/24 h"}, {"measurement": "Emax of ΔUGE24h: FAC ≤ 18 000", "setting": "[8]; population mean, reference FPG 100 mg/dL and GFR 90 mL/min", "value": 72.3, "unit": "g/24 h"}, {"measurement": "protein binding ex vivo", "setting": "[9]", "value": "~ 96%"}, {"measurement": "fasting plasma glucose (FPG) and HbA1c levels", "setting": "T2DM patients [10]", "value": "dose‐dependent decreases"}, {"measurement": "urinary excretion ratio of unchanged ipragliflozin", "setting": "[11]", "value": "approximately 1%"}, {"measurement": "exposure versus dose", "setting": "[12]", "value": "increase dose‐dependently"}, {"measurement": "tolerability", "setting": "[12]", "value": "consistently well tolerated"}, {"measurement": "urinary glucose excretion (UGE) versus dose", "setting": "[12]", "value": "increase dose‐dependently"}, {"measurement": "Interindividual variability of CL/F", "setting": "Population PK model; base model, before covariates", "value": 26.8, "unit": "%"}, {"measurement": "Interindividual variability ω^2: CL", "setting": "Population PK model; final PopPK model", "value": 0.0533}, {"measurement": "Vd/F", "setting": "Population PK model; human, plasma, oral", "value": 39.4, "unit": "L"}, {"measurement": "first order absorption rate constant Ka", "setting": "Population PK model; population mean, T2DM patients", "value": 6.38, "unit": "h⁻¹"}, {"measurement": "oral clearance CL/F", "setting": "Population PK model; population mean, T2DM patients", "value": 9.47, "unit": "L/h"}]}
